Test results: ChEMBL document CHEMBL3259661, “Identification of a neuroprotective and selective butyrylcholinesterase inhibitor derived from the natural alkaloid evodiamine” (Eur J Med Chem, 2014)
The source made the active and inactive calls. The rule behind the calls is not given here.

Key:
Cholinesterase = Cholinesterase (Equus caballus, UniProt P81908); assay: (§1) Inhibition of equine serum BChE by Ellman's method
How it was run: (§2)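 Ethanol stocks diluted into assay, highest final concentration 10^-4 M. For curves, at least five concentrations (normally 10^-4 to 10^-9 M), each in triplicate; at least 3 independent determinations.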

Acetylcholinesterase = Acetylcholinesterase (Electrophorus electricus, UniProt O42275); assay: Inhibition of electric eel AChE by Ellman's method; how it was run: as §2
[1] = Selectivity ratio of IC50 for Electrophorus electricus acetylcholinesterase to IC50 for equine serum butyrylcholinesterase
How it was run: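 Ratio IC50(AChE)/IC50(BChE), with both IC50s from Ellman assays (electric eel AChE, equine serum BChE, 25 °C, 412 nm, at least five concentrations in triplicate, at least 3 independent determinations).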

[2] = Antioxidant activity in phosphate buffer assessed as scavenging activity against peroxy radicals at pH 7.4 by ORAC-FL method relative to trolox; assay type: functional
How it was run: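 ORAC-FL in 75 mM phosphate buffer pH 7.4, 37 °C; sample with fluorescein (300 nM final) preincubated 15 min, then AAPH (12 mM final) added; fluorescence read every 60 s for 90 min (ex 485/em 535 nm). Blank and Trolox calibration in each assay; AUC from blank-normalised decay curves; expressed as Trolox equivalents.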

[3] = biological target: Cholinesterase (Equus caballus) (UniProt P81908); assay: Inhibition of equine serum BChE at 10 uM by Ellman's method
[4] = biological target: Acetylcholinesterase (Electrophorus electricus) (UniProt O42275); assay: Inhibition of electric eel AChE at 10 uM by Ellman's method
HT-22 [5] = assay: Neuroprotection against glutamate challenged mouse HT22 cells assessed as reduction in cell viability at 5 to 10 uM after 48 hrs by MTT assay; assay type: functional, cell-based
How it was run: (§3)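 Murine hippocampal HT-22 cells grown in high-glucose DMEM + 10% heat-inactivated FCS, 37 °C, 5% CO2. Seeded 5 × 10³/well, cultured 24 h, then 24 h with compound (DMSO stock, final DMSO ≤0.1%) plus 5 mM glutamate. MTT (4 mg/mL stock diluted 1:10) for 3 h, 10% SDS lysis, absorbance 560 nm next day. Viability as % of untreated control. Means ± SD, ≥3 independent experiments.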

HT-22 [6] = assay: Neuroprotection against glutamate challenged mouse HT22 cells assessed as reduction in cell viability at 5 uM after 48 hrs by MTT assay; assay type: functional, cell-based
[7] = biological target: Acetylcholinesterase (Electrophorus electricus) (UniProt O42275); assay: Inhibition of electric eel AChE at 100 uM by Ellman's method
HT-22 [8] = assay: Neurotoxicity against mouse HT22 cells assessed as reduction in cell viability at 1 to 10 uM […] by MTT assay; assay type: toxicity, cell-based; conditions: ht-22, 10 µM
HT-22 [9] = assay: Neurotoxicity against mouse HT22 cells assessed as reduction in cell viability at 25 uM […] by MTT assay; assay type: toxicity, cell-based; conditions: ht-22, 25 µM
HT-22 [10] = assay: Neuroprotection against glutamate challenged mouse HT22 cells assessed as reduction in cell viability at 1 to 25 uM after 48 hrs by MTT assay; assay type: functional, cell-based; how it was run: as §3
[11] = biological target: Cholinesterase (Equus caballus) (UniProt P81908); assay: Inhibition of equine serum BChE at 100 uM by Ellman's method
[12] = biological target: Cholinesterase (Equus caballus) (UniProt P81908); assay: as §1; conditions: TDE = time-dependent effect; how it was run: as §2
[13] = biological target: Cholinesterase (Equus caballus) (UniProt P81908); assay: Binding affinity to equine serum BChE assessed as compound-enzyme complex stability
How it was run: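 Kinetic study on equine serum BChE with time-dependent inhibition followed to steady state (60 min); equilibrium constant of inhibitor–BChE complex (K_C) and carbamoylation rate constant (k3) determined.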

HT-22 [14] = assay: Neurotoxicity against mouse HT22 cells assessed as reduction in cell viability at 1 to 25 uM […] by MTT assay; assay type: toxicity, cell-based; conditions: ht-22, 25 µM

Cholinesterase (Equus caballus), sequence (P81908 whole entry): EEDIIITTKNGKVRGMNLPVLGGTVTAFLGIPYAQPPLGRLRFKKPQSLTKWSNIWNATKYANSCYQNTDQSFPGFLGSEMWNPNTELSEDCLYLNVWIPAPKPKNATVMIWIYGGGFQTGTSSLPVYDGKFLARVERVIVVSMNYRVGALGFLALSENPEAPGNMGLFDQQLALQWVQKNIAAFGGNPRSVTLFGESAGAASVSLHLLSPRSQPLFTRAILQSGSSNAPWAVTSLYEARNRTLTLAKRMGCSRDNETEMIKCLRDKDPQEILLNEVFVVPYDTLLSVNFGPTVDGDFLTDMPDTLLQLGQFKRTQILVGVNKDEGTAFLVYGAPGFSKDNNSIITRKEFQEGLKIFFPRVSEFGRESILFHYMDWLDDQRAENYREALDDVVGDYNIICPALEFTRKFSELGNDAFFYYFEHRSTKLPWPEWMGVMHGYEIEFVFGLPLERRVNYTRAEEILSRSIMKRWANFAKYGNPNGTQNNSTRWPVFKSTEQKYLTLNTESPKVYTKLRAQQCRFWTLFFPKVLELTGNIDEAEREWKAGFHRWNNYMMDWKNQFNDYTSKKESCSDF
Cholinesterase, sequence (P81908 whole entry): as above
Acetylcholinesterase, sequence (O42275 whole entry): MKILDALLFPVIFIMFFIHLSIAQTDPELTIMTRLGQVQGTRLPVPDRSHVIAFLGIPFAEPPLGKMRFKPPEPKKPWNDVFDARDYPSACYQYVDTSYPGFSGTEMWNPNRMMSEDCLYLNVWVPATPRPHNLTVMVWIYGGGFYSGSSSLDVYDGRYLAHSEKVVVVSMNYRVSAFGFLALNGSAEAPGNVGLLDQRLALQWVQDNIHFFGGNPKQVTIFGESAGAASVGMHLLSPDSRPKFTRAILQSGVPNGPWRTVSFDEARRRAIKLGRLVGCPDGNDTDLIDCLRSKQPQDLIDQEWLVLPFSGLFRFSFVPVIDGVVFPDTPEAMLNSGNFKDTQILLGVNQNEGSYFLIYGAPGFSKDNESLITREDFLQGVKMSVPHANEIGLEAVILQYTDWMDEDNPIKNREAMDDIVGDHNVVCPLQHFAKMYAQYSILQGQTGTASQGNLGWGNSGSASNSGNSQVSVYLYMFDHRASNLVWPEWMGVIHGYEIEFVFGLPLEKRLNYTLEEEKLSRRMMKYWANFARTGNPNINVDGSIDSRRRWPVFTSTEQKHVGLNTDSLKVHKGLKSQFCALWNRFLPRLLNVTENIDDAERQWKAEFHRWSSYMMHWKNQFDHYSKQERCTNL
Acetylcholinesterase (Electrophorus electricus), sequence (O42275 24-633 limits assumed): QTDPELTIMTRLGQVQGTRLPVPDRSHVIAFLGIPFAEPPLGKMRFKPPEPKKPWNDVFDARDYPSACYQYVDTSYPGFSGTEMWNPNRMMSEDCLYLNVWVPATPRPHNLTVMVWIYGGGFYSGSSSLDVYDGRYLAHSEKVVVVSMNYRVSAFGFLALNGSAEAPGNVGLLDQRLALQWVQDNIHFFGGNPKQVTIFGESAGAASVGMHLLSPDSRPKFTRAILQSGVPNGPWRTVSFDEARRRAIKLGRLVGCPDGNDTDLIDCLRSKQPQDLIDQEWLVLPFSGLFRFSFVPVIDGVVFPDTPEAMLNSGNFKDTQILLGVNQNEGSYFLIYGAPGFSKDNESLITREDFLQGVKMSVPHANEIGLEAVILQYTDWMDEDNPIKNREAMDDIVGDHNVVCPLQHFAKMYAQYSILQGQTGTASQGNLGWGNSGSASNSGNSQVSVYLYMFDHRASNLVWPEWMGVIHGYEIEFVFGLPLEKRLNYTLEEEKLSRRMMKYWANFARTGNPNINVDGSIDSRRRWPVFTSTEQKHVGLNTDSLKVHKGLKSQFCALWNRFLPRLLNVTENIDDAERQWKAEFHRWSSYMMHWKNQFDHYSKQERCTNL

| SMILES | IC50 (Cholinesterase) | IC50 (Acetylcholinesterase) | Ratio IC50 [1] | inhibition [3] | inhibition [4] | other results |
| --- | --- | --- | --- | --- | --- | --- |
| CN1c2ccccc2CN2CCc3c([nH]c4ccccc34)C21 (stereo not given) | 2.68 µM | > 10 µM | > 3.73 | 5.57% | 24% | ORAC value (Trolox equivalents) [2]: 2.32; Activity (HT-22 [5]): Active |
| CN1c2ccc(OC(=O)NCc3ccccc3)cc2C(=O)N2CCc3c([nH]c4ccccc34)C21 (stereo not given) | > 10 µM | > 10 µM | – | 15% | 10% | – |
| CC(C)c1ccc(NC(=O)Oc2ccc3c(c2)C(=O)N2CCc4c([nH]c5ccccc45)C2N3C)cc1 (stereo not given) | > 10 µM | > 10 µM | – | 7% | 14% | – |
| CNC(=O)Oc1ccc2c(c1)[C@]1(C)CCN(C)[C@@H]1N2C | – | – | – | 7.22% | 8.11% | – |
| CN1c2ccccc2C(=O)N2CCc3c([nH]c4ccccc34)C21 (stereo not given) | 4.62 µM | > 10 µM | > 2.16 | 5.34% | 37% | – |
| CN1c2ccc(O)cc2C(=O)N2CCc3c([nH]c4ccccc34)C21 (stereo not given) | > 100 µM | > 100 µM | – | – | 29% | – |
| CCNC(=O)Oc1ccc2c(c1)C(=O)N1CCc3c([nH]c4ccccc34)C1N2C (stereo not given) | > 10 µM | > 10 µM | – | 21% | 15% | – |
| CCCCNC(=O)Oc1ccc2c(c1)CN1CCc3c([nH]c4ccccc34)C1N2C (stereo not given) | 3.97 µM | > 10 µM | > 2.52 | 5.4% | 47% | – |
| CCCCNC(=O)Oc1ccc2c(c1)C(=O)N1CCc3c([nH]c4ccccc34)C1N2C (stereo not given) | > 10 µM | > 10 µM | – | 12% | 10% | – |
| COc1cccc(NC(=O)Oc2ccc3c(c2)C(=O)N2CCc4c([nH]c5ccccc45)C2N3C)c1 (stereo not given) | > 10 µM | > 10 µM | – | 3% | 15% | – |
| O=c1c(O)c(-c2ccc(O)c(O)c2)oc2cc(O)cc(O)c12 | – | – | – | – | – | Activity (HT-22 [6]): Active |
| CN1c2ccc(OC(=O)NCc3ccccc3)cc2CN2CCc3c([nH]c4ccccc34)C21 (stereo not given) | 2.15 µM | > 10 µM | > 4.65 | 5.67% | 34% | – |
| CN1c2ccc(O)cc2CN2CCc3c([nH]c4ccccc34)C21 (stereo not given) | 19.3 µM | > 100 µM | > 5.17 | 4.71% | – | ORAC value (Trolox equivalents) [2]: 3.55; inhibition [7]: 43%; Activity (HT-22 [8]): Non-toxic; Activity (HT-22 [9]): Toxic; Activity (HT-22 [10]): Active; inhibition [11]: 47% |
| CN1c2ccc(OCc3ccccc3)cc2C(=O)N2CCc3c([nH]c4ccccc34)C21 (stereo not given) | 0.88 µM | 3.01 µM | 3.42 | 6.07% | 5.52% | – |
| CC(C)c1ccc(NC(=O)Oc2ccc3c(c2)CN2CCc4c([nH]c5ccccc45)C2N3C)cc1 (stereo not given) | > 10 µM | > 10 µM | – | 41% | 13% | – |
| COc1cccc(NC(=O)Oc2ccc3c(c2)CN2CCc4c([nH]c5ccccc45)C2N3C)c1 (stereo not given) | > 10 µM | > 10 µM | – | 30% | 19% | – |
| CCNC(=O)Oc1ccc2c(c1)CN1CCc3c([nH]c4ccccc34)C1N2C (stereo not given) | 1.03 µM | > 10 µM | > 9.71 | 5.99% | 26% | – |
| CCCCCCCNC(=O)Oc1ccc2c(c1)CN1CCc3c([nH]c4ccccc34)C1N2C (stereo not given) | 0.077 µM | > 10 µM | > 130 | 7.11% | 17% | inhibition [12]: tde; ORAC value (Trolox equivalents) [2]: 1.75; K [13]: 492 nM; Activity (HT-22 [8]): Non-toxic; Activity (HT-22 [9]): Toxic; Activity (HT-22 [10]): Active |
| CCCCCCCNC(=O)Oc1ccc2c(c1)C(=O)N1CCc3c([nH]c4ccccc34)C1N2C (stereo not given) | – | – | – | – | – | ORAC value (Trolox equivalents) [2]: 0.32; Activity (HT-22 [14]): Toxic; Activity (HT-22 [10]): Active |
